Some results are limits rather than exact numbers.

Experiment [1] can be described thus: Cytotoxicity against human OCI-LY7 cells after 48 hrs by CellTitre-Blue assay. Format: functional, cell-based. As to conditions: OCI-Ly7, 48 h. In a few lines:
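OCI-LY7 assays were run in IMDM + GlutaMAX with 25 mM HEPES, phenol red, 20% FBS and 1% PenStrep. […] Viability was read by CellTiter-Blue. IC50 came from at least two independent experiments, each with three replicates.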

Experiment [2] can be described thus: Cytotoxicity against human MEC1 cells after 48 hrs by CellTitre-Blue assay. Format: functional, cell-based. As to conditions: MEC1, 48 h. In outline: (§1)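 Screening used phenol red-free RPMI 1640 + L-glutamine with 10% FBS and 1% PenStrep. Exposure was 48 h in triplicate, with CellTiter-Blue read-out. IC50 came from at least two independent experiments, each in triplicate.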

Experiment [3] has as its system K562. The experiment in a line: Cytotoxicity against human K562 cells after 24 hrs by MTT assay. The experiment is classed as functional, cell-based. As to conditions: K562, 24 h.
Experiment [4] is described as follows: Cytotoxicity against mouse M210B4 cells after 48 hrs by CellTitre-Blue assay. Format: cell-based. As to conditions: M210B4, 48 h. In a few lines:
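Murine bone marrow fibroblasts served as the non-malignant counter-screen. Compound was tested at six levels (0.1, 1, 5, 10, 50, 100 μM) for 48 h. Viability was read by CellTiter-Blue. IC50 came from at least two independent experiments with three replicates each.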

The subject of experiment [5] is Jurkat. Briefly: Cytotoxicity against human Jurkat cells after 24 hrs by MTT assay. The experiment is classed as functional, cell-based.
A short description of experiment [6]: Cytotoxicity against human U2940 cells after 48 hrs by CellTitre-Blue assay. Format: functional, cell-based. As to conditions: U-2940, 48 h. In a few lines: as §1
The test system of experiment [7] is K562. Briefly: Cytotoxicity against human K562 cells assessed as reduction in cell viability at <1 uM after 48 hrs by CellTitre-Blue assay. Format: functional. In outline:
(§2)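 Cell lines were maintained in RPMI 1640 + GlutaMAX with 10% FBS and 1% penicillin/streptomycin at 37 °C under 5% CO2. For the assay, cells went into phenol red-free RPMI 1640 + L-glutamine with 10% FBS and 1% PenStrep. They were incubated in triplicate with increasing compound concentrations for 48 h. Viability was read by CellTiter-Blue, normalized to vehicle-only cells, and reported as mean plus SD.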

Experiment [8] concerns Jurkat. Briefly: Cytotoxicity against human Jurkat cells assessed as reduction in cell viability at <1 uM after 48 hrs by CellTitre-Blue assay. Format: functional. In outline:
as §2

Experiment [9] is described as follows: Cytotoxicity against human HL60 cells assessed as reduction in cell viability at <1 uM after 48 hrs by CellTitre-Blue assay. Format: functional, HL-60. In outline:
as §2

The nature of experiment [10]: Cytotoxicity against human HL60 cells after 48 hrs by CellTitre-Blue assay. Format: functional, cell-based. As to conditions: HL-60, 48 h. In outline:
(§3)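 Cell lines in phenol red-free RPMI 1640 with L-glutamine, 10% FBS and 1% penicillin/streptomycin. Cells exposed in triplicate to increasing compound concentrations for 48 h at 37 °C. CellTiter-Blue read-out, normalized to vehicle-only cells. IC50 from two independent experiments.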

Experiment [11] is described as follows: Cytotoxicity against human SU-DHL6 cells after 48 hrs by CellTitre-Blue assay. As to conditions: SU-DHL-6, 48 h. The experiment is classed as functional, cell-based. In a few lines:
as §3

In experiment [12] the test system is CCRF-CEM. Briefly: Cytotoxicity against human CCRF-CEM cells assessed as reduction in cell viability at <1 uM after 48 hrs by CellTitre-Blue assay. The experiment is classed as functional. In a few lines:
as §2

The subject of experiment [13] is CCRF-CEM. Briefly: Cytotoxicity against human CCRF-CEM cells after 48 hrs by CellTitre-Blue assay. Format: functional, cell-based. In a few lines: as §3
The nature of experiment [14]: Cytotoxicity against human SUDHL9 cells after 48 hrs by CellTitre-Blue assay. The experiment is classed as functional, cell-based. As to conditions: SUDHL9, 48 h. In outline: as §3
Experiment [15] concerns PBMC. Briefly: Cytotoxicity against healthy human PBMC after 48 hrs by CellTitre-Blue assay. The experiment is classed as cell-based. In a few lines:
(§4)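 Cryopreserved PBMC (CLL patients N = 15; healthy donors N = 4) thawed and cultured overnight in phenol red-free RPMI 1640 with L-glutamine and 20% FBS. Suspension culture at 300 000 cells per well with increasing compound concentrations for 48 h, in triplicate. CellTiter-Blue viability normalized to vehicle; IC50 fitted from the mean values of all samples.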

Experiment [16] has as its system Jurkat. Briefly: Cytotoxicity against human Jurkat cells after 48 hrs by CellTitre-Blue assay. Format: functional, cell-based. In outline: as §3
Experiment [17] concerns PBMC. Briefly: Cytotoxicity against patient PBMC after 48 hrs by CellTitre-Blue assay in presenc of mouse M210B4 cells. The experiment is classed as cell-based. As to conditions: Homo sapiens. In outline:
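M2-10B4 mouse fibroblasts were seeded and left overnight to form a confluent layer. Medium was then replaced by 3 million PBMC from CLL patients (N = 9), which had been thawed and held overnight, in RPMI with 20% FBS. Cocultures were exposed to increasing compound concentrations for 48 h, in triplicate. CellTiter-Blue viability normalized to vehicle; IC50 from mean values of all samples.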

The test system of experiment [18] is PBMC. The experiment in a line: Cytotoxicity against patient PBMC after 48 hrs by CellTitre-Blue assay. As to conditions: Homo sapiens. Format: cell-based. In outline: as §4

A word on the IC50: it is the midpoint of a concentration-inhibition curve. Regarding `CCOc1ccccc1C(=O)/C=C/c1ccc2ccccc2c1`, the 50% inhibitory concentration (IC50) in experiment [1] worked out at 60 nM; in [2], 60 nM; in the experiment on K562 [3], 40000 nM; in experiment [4], 7800 nM; with Jurkat [5], 21000 nM; in experiment [6], 2400 nM.

In the case of `COc1ccccc1C(=O)/C=C/c1ccc2ccccc2c1`, the IC50 in experiment [1] is 460 nM; in experiment [2], 430 nM; in [4], 42000 nM; in experiment [6], 4100 nM.

In the case of `CCCOc1ccccc1C(=O)/C=C/c1ccc2ccccc2c1`, the half-maximal inhibitory concentration (IC50) in experiment [1] was 100 nM; in experiment [2] it was 130 nM; in experiment [4] it was greater than 100000 nM; in [6] it was 5300 nM.

With `CCCCOc1ccccc1C(=O)/C=C/c1ccc2ccccc2c1`, the half-inhibitory concentration (IC50) in experiment [1] is 120 nM; in experiment [2], 700 nM; in experiment [4], greater than 100000 nM; in experiment [6] it was 5300 nM.

As to `CC(C)Oc1ccccc1C(=O)/C=C/c1ccc2ccccc2c1`, the 50% inhibitory concentration (IC50) in experiment [1] is 150 nM; in experiment [2] it was 1200 nM; in [4], greater than 100000 nM; in experiment [6], 11000 nM.

With `Cc1ccccc1C(=O)/C=C/c1ccc2ccccc2c1`, the IC50 in experiment [1] was 4900 nM; in experiment [2] it was 6400 nM; in experiment [4], 72000 nM; in experiment [6] it was 10000 nM.

As for `CCOc1ccccc1C(=O)/C=C/c1ccc2cc(OC)ccc2c1`, the half-inhibitory concentration (IC50) is 1000 nM in experiment [1], 7200 nM in [2], greater than 100000 nM in experiment [4] and 25000 nM in experiment [6].

On to `C=Cc1cccc(/C=C/C(=O)c2ccccc2OCC)c1`, for which the 50% inhibitory concentration (IC50) in experiment [1] was 500 nM; in experiment [2] it was 200 nM; in experiment [4] it was greater than 100000 nM; in experiment [6], 2500 nM.

Take `CCOc1ccccc1C(=O)/C=C/c1ccc2c(c1)OCO2`: the IC50 in experiment [1] is 130 nM; in experiment [2], 1100 nM; in experiment [4], greater than 100000 nM; in [6], 9500 nM.

Turning to `CCOc1ccccc1C(=O)/C=C/c1cccc2ccccc12`, the IC50 in experiment [1] was found to be 1500 nM; in experiment [2], 1900 nM; in [4] it was 17000 nM; in experiment [6] it was 7400 nM.

For the compound `CCOc1ccccc1C(=O)/C=C/c1c2ccccc2cc2ccccc12`, the half-inhibitory concentration (IC50) in [1], in experiment [2] and in experiment [6] was greater than 100000 nM in each case.

For the compound `CCOc1ccccc1C(=O)/C=C/c1cc2ccccc2c2ccccc12`, the IC50 was 680 nM in experiment [1], 1600 nM in experiment [2], greater than 100000 nM in experiment [4] and 40000 nM in [6].

For `CCOc1ccccc1C(=O)/C=C/c1ccc2sccc2c1`, the half-inhibitory concentration (IC50) amounted to 340 nM in experiment [1], 340 nM in experiment [2], 21000 nM in [4] and 9100 nM in [6].

Turning to `CCOc1ccccc1C(=O)/C=C/c1csc2ccccc12`, the IC50 was 100 nM in experiment [1], 170 nM in experiment [2], 8200 nM in experiment [4] and 860 nM in [6].

Regarding `CCOc1ccccc1C(=O)/C=C/c1cc2ccccc2[nH]1`, the Activity is 60% with K562 [7], less than 30% with Jurkat [8], less than 30% in experiment [9] and less than 30% with CCRF-CEM [12]. The concentration for half-maximal inhibition (IC50) is 16 nM in experiment [10]; 56 nM in experiment [11]; 52 nM in experiment [1]; 32 nM in the experiment with CCRF-CEM [13]; 22 nM in experiment [2]; 31 nM in experiment [14]. In addition, the IC50 with PBMC [15] stood at 14000 nM; in experiment [4], 19000 nM; in experiment [6], 2900 nM; with Jurkat [16], 38 nM; in the experiment with PBMC [17], 680 nM; with PBMC [18], 1200 nM.

For `CCOc1cccc(C(=O)/C=C/c2ccc3ccccc3c2)c1`, the IC50 in [1] stood at 1800 nM; in experiment [2], 2900 nM; in experiment [6], 16000 nM.

Take `CCOc1cccc(C(=O)/C=C/c2csc3ccccc23)c1`: the IC50 was found to be 1700 nM in experiment [1], 2200 nM in experiment [2] and 7600 nM in experiment [6].

Consider `CCOc1ccc(C(=O)/C=C/c2csc3ccccc23)cc1`, for which the concentration for half-maximal inhibition (IC50) in experiment [1] amounted to 4800 nM; in [2], 7500 nM; in experiment [6], 15000 nM.

On to `CCOc1cccc(C(=O)/C=C/c2cc3ccccc3[nH]2)c1`, for which the IC50 in experiment [1] stood at 4800 nM; in experiment [2], 3300 nM.

`CCOc1ccc(C(=O)/C=C/c2cc3ccccc3[nH]2)cc1`: the concentration for half-maximal inhibition (IC50) in experiment [1] was 25000 nM; in [2] it was greater than 100000 nM.

For the compound `Nc1nc(F)nc2c1ncn2[C@@H]1O[C@H](CO)[C@@H](O)[C@@H]1O` [FLUDARABINE], the 50% inhibitory concentration (IC50) in the experiment with PBMC [15] was determined as 14000 nM; with PBMC [17], 10000 nM; with PBMC [18] it was 1900 nM.

The record behind these values is ChEMBL document CHEMBL3407335, “SAR-guided development and characterization of a potent antitumor compound toward B-cell neoplasms with no detectable cytotoxicity toward healthy cells” (J Med Chem, 2015).
